Data: ChEMBL document CHEMBL3621107, “Ring fusion strategy for synthesis and lead optimization of sulfur-substituted anthra[1,2-c][1,2,5]thiadiazole-6,11-dione derivatives as promising scaffold of antitumor agents” (Eur J Med Chem, 2015)

What was measured:
Malme-3M = experiment: Cytotoxicity against human MALME-3M cells assessed as cell growth at 10 uM after 48 hrs by SRB assay relative to control; type: functional; conditions: read-out: Activity
Summary of the method: (§1)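 First-stage NCI-60 screen by the NCI Developmental Therapeutics Program. Each compound was tested once at a single concentration of 10 μM against the 60-cell-line panel. Growth percentage was reported for each cell line.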

SK-MEL-28 = experiment: Cytotoxicity against human SK-MEL-28 cells assessed as cell growth at 10 uM after 48 hrs by SRB assay relative to control; type: functional; conditions: SK-MEL-28, 48 h, read-out: Activity
Summary of the method: (§2)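 First-stage NCI DTP one-dose screen against the 60 human tumour cell line panel. Compounds were tested at a single 10 μM level, and results are given as growth percentage.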

UACC-62 = experiment: Cytotoxicity against human UACC62 cells assessed as cell growth at 10 uM after 48 hrs by SRB assay relative to control; type: functional; conditions: UACC-62, 48 h, read-out: Activity
Summary of the method: (§3)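 NCI-60 one-dose screen run by NCI DTP: each cell line exposed to a single 10 µM dose, and percentage growth recorded against untreated growth.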

IGROV-1 = experiment: Cytotoxicity against human IGROV1 cells assessed as cell growth at 10 uM after 48 hrs by SRB assay relative to control; type: functional; conditions: IGROV-1, 48 h, read-out: Activity; summary of the method: as §1
OVCAR-4 = experiment: Cytotoxicity against human OVCAR4 cells assessed as cell growth at 10 uM after 48 hrs by SRB assay relative to control; type: functional; conditions: OVCAR-4, 48 h, read-out: Activity; summary of the method: as §2
786-0 = experiment: Cytotoxicity against human 786-0 cells assessed as cell growth at 10 uM after 48 hrs by SRB assay relative to control; type: functional; conditions: 786-0, 48 h, read-out: Activity; summary of the method: as §1
CAKI-1 = experiment: Cytotoxicity against human Caki1 cells assessed as cell growth at 10 uM after 48 hrs by SRB assay relative to control; type: functional; conditions: CAKI-1, 48 h, read-out: Activity; summary of the method: as §1
SN12C = experiment: Cytotoxicity against human SN12C cells assessed as cell growth at 10 uM after 48 hrs by SRB assay relative to control; type: functional; conditions: read-out: Activity; summary of the method: as §2
PC-3 [1] = experiment: Cytotoxicity against human PC3 cells assessed as cell growth at 10 uM after 48 hrs by SRB assay relative to control; type: functional; conditions: PC-3, 48 h, read-out: Activity; summary of the method: as §2
MCF7 = experiment: Cytotoxicity against human MCF7 cells assessed as cell growth at 10 uM after 48 hrs by SRB assay relative to control; type: functional; conditions: MCF7, 48 h, read-out: Activity; summary of the method: as §1
BT-549 = experiment: Cytotoxicity against human BT549 cells assessed as cell growth at 10 uM after 48 hrs by SRB assay relative to control; type: functional; conditions: BT-549, 48 h, read-out: Activity; summary of the method: as §1
MDA-MB-468 = experiment: Cytotoxicity against human MDA-MB-468 cells assessed as cell growth at 10 uM after 48 hrs by SRB assay relative to control; type: functional; conditions: MDA-MB-468, 48 h, read-out: Activity; summary of the method: as §2
PC-3 [2] = experiment: Cytotoxicity against human PC3 cells after 48 hrs by SRB assay; type: functional, cell-based; conditions: PC-3, 48 h
Summary of the method: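 Second-stage NCI-60 panel run by the NCI Developmental Therapeutics Program, covering nine tumour subpanels. Five concentrations were tested: 0.01, 0.1, 1, 10 and 100 μM. Percentage growth at each level was plotted against log10 drug concentration. GI50, TGI and LC50 were read from these dose-response curves. Subpanel MID values were divided into the full-panel MID to give selectivity ratios.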

DU-145 = experiment: Cytotoxicity against human DU145 cells after 72 hrs by MTT assay; type: functional, cell-based; conditions: DU-145, 72 h
Summary of the method: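 DU-145 cells grown in RPMI-1640 with 5% heat-inactivated fetal calf serum at 37 °C, 5% CO2. About 2×10^3 cells per well were seeded and incubated for 24 h. Compounds were dissolved in DMSO freshly and diluted into medium (vehicle 0.1% DMSO), then cells were exposed for 72 h. MTT was added for 3 h at 37 °C and absorbance read at 570 nm.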

CCRF-CEM = experiment: Cytotoxicity against human CCRF-CEM cells assessed as cell growth at 10 uM after 48 hrs by SRB assay relative to control; type: functional; conditions: read-out: Activity; summary of the method: as §1
HL-60(TB) = experiment: Cytotoxicity against human HL-60(TB) cells assessed as cell growth at 10 uM after 48 hrs by SRB assay relative to control; type: functional; conditions: HL-60, 48 h, read-out: Activity
Summary of the method: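 NCI Developmental Therapeutics Program 60-cell-line screen, first stage: a single dose of 10 μM against the panel, reported as percentage growth.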

MOLT-4 = experiment: Cytotoxicity against human MOLT4 cells assessed as cell growth at 10 uM after 48 hrs by SRB assay relative to control; type: functional; conditions: MOLT-4, 48 h, read-out: Activity; summary of the method: as §2
RPMI-8226 = experiment: Cytotoxicity against human RPMI8226 cells assessed as cell growth at 10 uM after 48 hrs by SRB assay relative to control; type: functional; conditions: RPMI-8226, 48 h, read-out: Activity; summary of the method: as §2
SR = experiment: Cytotoxicity against human SR cells assessed as cell growth at 10 uM after 48 hrs by SRB assay relative to control; type: functional; conditions: read-out: Activity; summary of the method: as §3
[3] = Cytotoxicity against human EKVX cells assessed as cell growth at 10 uM after 48 hrs by SRB assay relative to control; type: functional; conditions: read-out: Activity; summary of the method: as §1
HOP-62 = experiment: Cytotoxicity against human HOP62 cells assessed as cell growth at 10 uM after 48 hrs by SRB assay relative to control; type: functional; conditions: HOP-62, 48 h, read-out: Activity; summary of the method: as §1
NCI-H322M = experiment: Cytotoxicity against human NCI-H322M cells assessed as cell growth at 10 uM after 48 hrs by SRB assay relative to control; type: functional; conditions: read-out: Activity; summary of the method: as §2
HCC 2998 = experiment: Cytotoxicity against human HCC2998 cells assessed as cell growth at 10 uM after 48 hrs by SRB assay relative to control; type: functional; conditions: HCC 2998, 48 h, read-out: Activity; summary of the method: as §1
KM12 = experiment: Cytotoxicity against human KM12 cells assessed as cell growth at 10 uM after 48 hrs by SRB assay relative to control; type: functional; conditions: KM12, 48 h, read-out: Activity; summary of the method: as §1
SNB-19 = experiment: Cytotoxicity against human SNB19 cells assessed as cell growth at 10 uM after 48 hrs by SRB assay relative to control; type: functional; conditions: SNB-19, 48 h, read-out: Activity; summary of the method: as §3
U-251 = experiment: Cytotoxicity against human U251 cells assessed as cell growth at 10 uM after 48 hrs by SRB assay relative to control; type: functional; conditions: U-251, 48 h, read-out: Activity; summary of the method: as §3
NCI/ADR-RES = experiment: Cytotoxicity against human NCI/ADR-RES cells assessed as cell growth at 10 uM after 48 hrs by SRB assay relative to control; type: functional; conditions: read-out: Activity; summary of the method: as §2
OVCAR-5 = experiment: Cytotoxicity against human OVCAR5 cells assessed as cell growth at 10 uM after 48 hrs by SRB assay relative to control; type: functional; conditions: OVCAR-5, 48 h, read-out: Activity; summary of the method: as §2
HT-29 = experiment: Cytotoxicity against human HT-29 cells assessed as cell growth at 10 uM after 48 hrs by SRB assay relative to control; type: functional; conditions: HT-29, 48 h, read-out: Activity; summary of the method: as §1

Molecule O=C1c2ccccc2C(=O)c2c1cc(Cl)c1nsnc21 has a growth at 10 µM (Malme-3M) of 97.1%, a growth at 10 µM (SK-MEL-28) of 132% and a growth at 10 µM (UACC-62) of 72.9%. The growth at 10 µM (IGROV-1) was 52.5%, the growth at 10 µM (OVCAR-4) was -75% and the growth at 10 µM (786-0) was 102%. It also gave a growth at 10 µM (CAKI-1) of 96.5%, a growth at 10 µM (SN12C) of 71.9% and a growth at 10 µM (PC-3 [1]) of 23.5%. It also gave a growth at 10 µM (MCF7) of 65.4%, a growth at 10 µM (BT-549) of 102% and a growth at 10 µM (MDA-MB-468) of -88.3%. For the same molecule, the IC50 (PC-3 [2]) was 13.5 µM, the IC50 (DU-145) was 6.68 µM and the growth at 10 µM (CCRF-CEM) was -41.8%. The growth at 10 µM (HL-60(TB)) was 1.87%, the growth at 10 µM (MOLT-4) was -34.1% and the growth at 10 µM (RPMI-8226) was 27.8%. The growth at 10 µM (SR) was -23.9%, the growth at 10 µM [3] was 82.2% and the growth at 10 µM (HOP-62) was 75.8%. The growth at 10 µM (NCI-H322M) was 108%, the growth at 10 µM (HCC 2998) was 106% and the growth at 10 µM (KM12) was 95.9%. For the same molecule, the growth at 10 µM (SNB-19) was 106% and the growth at 10 µM (U-251) was 29.2%.

Work on O=C1c2ccccc2C(=O)c2c1cc(Sc1ccc(Cl)cc1)c1nsnc21 yielded a growth at 10 µM (Malme-3M) of 105%, a growth at 10 µM (SK-MEL-28) of 130% and a growth at 10 µM (UACC-62) of 90.7%. The growth at 10 µM (IGROV-1) was 84.9%, the growth at 10 µM (OVCAR-4) was 76.8% and the growth at 10 µM (NCI/ADR-RES) was 102%. The growth at 10 µM (786-0) was 109%, the growth at 10 µM (CAKI-1) was 87% and the growth at 10 µM (SN12C) was 87%. It also gave a growth at 10 µM (PC-3 [1]) of 86.9%, a growth at 10 µM (MCF7) of 86.1% and a growth at 10 µM (BT-549) of 98.9%. The growth at 10 µM (MDA-MB-468) was 46.1%, the IC50 (PC-3 [2]) was over 15 µM and the IC50 (DU-145) was over 15 µM. It also gave a growth at 10 µM (CCRF-CEM) of 79.3%, a growth at 10 µM (HL-60(TB)) of 87.3% and a growth at 10 µM (MOLT-4) of 59.2%. It also gave a growth at 10 µM (RPMI-8226) of 90.2%, a growth at 10 µM (SR) of 111% and a growth at 10 µM [3] of 94.8%. For the same molecule, the growth at 10 µM (HOP-62) was 102%, the growth at 10 µM (NCI-H322M) was 99.5% and the growth at 10 µM (HCC 2998) was 107%. It also gave a growth at 10 µM (KM12) of 102%, a growth at 10 µM (SNB-19) of 105% and a growth at 10 µM (U-251) of 104%.

For CSc1ccc(Sc2cc3c(c4nsnc24)C(=O)c2ccccc2C3=O)cc1, the growth at 10 µM (Malme-3M) was 105%, the growth at 10 µM (SK-MEL-28) was 120% and the growth at 10 µM (UACC-62) was 111%. The growth at 10 µM (IGROV-1) was 95.7%, the growth at 10 µM (OVCAR-5) was 108% and the growth at 10 µM (NCI/ADR-RES) was 91.8%. The growth at 10 µM (786-0) was 110%, the growth at 10 µM (CAKI-1) was 99.4% and the growth at 10 µM (SN12C) was 98%. For the same molecule, the growth at 10 µM (PC-3 [1]) was 78.4%, the growth at 10 µM (MCF7) was 82.9% and the growth at 10 µM (BT-549) was 108%. For the same molecule, the growth at 10 µM (MDA-MB-468) was 82.2%, the IC50 (PC-3 [2]) was over 15 µM and the IC50 (DU-145) was over 15 µM. The growth at 10 µM (HL-60(TB)) was 105%, the growth at 10 µM (MOLT-4) was 59.9% and the growth at 10 µM (RPMI-8226) was 88.6%. It also gave a growth at 10 µM (SR) of 96.3%, a growth at 10 µM [3] of 114% and a growth at 10 µM (HOP-62) of 102%. For the same molecule, the growth at 10 µM (HCC 2998) was 111%, the growth at 10 µM (HT-29) was 102% and the growth at 10 µM (KM12) was 100%. The growth at 10 µM (SNB-19) was 102% and the growth at 10 µM (U-251) was 104%.
